Rows were chosen to be rich in hits. Some 1.5% of all compounds tested hit in one or more screens of this group.
NR2E3 ag-1: NR2E3 (human) agonism | 0.12% of 320,000 active | GST-NR2E3/biotin-RetCOR TR-FRET, 1536-well | AID 2300 | Q9Y5X4 | inhibition of corepressor binding, % at 4.78 µM;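 active means percent inhibition above the cutoff of mean plus 3 SD of all tested compounds, set per screening campaign, cut at about 20% in these data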
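Format: 1536-well format; test system: GST-NR2E3 and biotin-RetCOR proteins; read-out basis: percent inhibition of TR-FRET ratio; timing: 5 h incubation at 4 °C; detection: time-resolved FRET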
NR1D1 modulator: modulators of human Rev-erb alpha DNA binding; P20393; Rev-erbα–FITC-DNA binding, fluorescence polarization, 90 min; activity, % at 10 µM; 0.79% of 370,000 active; AID 1259318;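 active means activity above about 14%, limit read from the data; passing the limit was not always enough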
Target sequence (P20393 whole entry, looked up): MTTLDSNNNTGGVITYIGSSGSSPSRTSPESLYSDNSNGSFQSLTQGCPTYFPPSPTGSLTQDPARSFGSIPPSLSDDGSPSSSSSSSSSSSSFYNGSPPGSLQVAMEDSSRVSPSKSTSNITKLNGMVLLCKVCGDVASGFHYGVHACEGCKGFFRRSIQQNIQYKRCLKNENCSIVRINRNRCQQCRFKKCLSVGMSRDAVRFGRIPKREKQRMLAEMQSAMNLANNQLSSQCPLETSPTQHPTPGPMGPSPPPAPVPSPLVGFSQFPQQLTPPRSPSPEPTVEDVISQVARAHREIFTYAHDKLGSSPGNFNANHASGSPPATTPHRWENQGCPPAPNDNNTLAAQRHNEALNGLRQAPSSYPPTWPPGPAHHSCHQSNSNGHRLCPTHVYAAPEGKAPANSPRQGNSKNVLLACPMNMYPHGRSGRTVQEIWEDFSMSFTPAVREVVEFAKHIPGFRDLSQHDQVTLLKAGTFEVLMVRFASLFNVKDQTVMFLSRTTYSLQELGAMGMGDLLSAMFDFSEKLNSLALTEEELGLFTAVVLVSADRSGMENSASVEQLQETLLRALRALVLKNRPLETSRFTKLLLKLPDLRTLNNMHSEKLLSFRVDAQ
PG9 Ab binder: small molecules binding HIV-1 gp120 antibody PG9; inhibition, % at 6.7 µM; 0.43% of 360,000 active; AID 624416; TR-FRET gp120-PG9 antibody binding; in the data active means inhibition above about 8.5%
NR2E3 ag-2: activates human NR2E3 receptor. inhibition of corepressor binding, % at 3.98 µM. Q9Y5X4. 0.35% of 360,000 active. CHO-S Gal4-NCOR/VP16-NR2E3 two-hybrid, luciferase;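 active means inhibition above the mean of all tested compounds plus 3 SD, cut at about 70% in these data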;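 further: higher means lower luciferase signal from less NR2E3 corepressor binding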
Hits are given with their value; i = inactive; nt = not tested or not shown.

SMILES	NR2E3 ag-1	NR1D1 modulator	PG9 Ab binder	NR2E3 ag-2
CC(C)c1ccc(S(=O)(=O)c2nnn3c2nc(NCC2CCCO2)c2ccccc23)cc1 (stereo not given)	i	nt	nt	i
O=C(Nc1ccc(-c2nc3ncccc3o2)cc1)c1ccc(Br)o1	i	i	41.2	i
COc1ccc(N2C(=NC(=O)C3CCCCC3)SC3CS(=O)(=O)CC32)cc1OC (stereo not given)	i	i	i	i
CCCCn1c(NC(=O)c2ccccc2Cl)c(C#N)c2nc3ccccc3nc21	i	nt	i	95.6
Cc1sccc1C1C(C#N)=C(N)SC(N)=C1C#N	36	nt	nt	nt
Cc1cc(C)cc(-n2c(C)cc(C=C(C#N)C#N)c2C)c1	i	i	28.1	i
Cc1cc(C)n(-c2nc(NC(C)(C)C)nc(NC(C)(C)C)n2)n1	i	i	i	105
c1ccc(-c2nc(N3CCOCC3)cc(N3CCOCC3)n2)cc1	i	i	i	i
O=C(Nc1ccc(-c2nc3ncccc3o2)cc1)c1ccco1	i	i	i	i
N#Cc1c(NC(=O)c2ccccc2Cl)n(Cc2ccccc2)c2nc3ccccc3nc12	i	i	i	87.0
CCCCC(=O)O[C@]1(C(=O)CO)CCC2C3CCC4=CC(=O)CC[C@]4(C)C3[C@@H](O)C[C@@]21C (stereo not given in full)	nt	i	nt	nt
CCc1nc(SCC(=O)N2CCCc3ccccc32)c2oc3ccccc3c2n1	i	i	i	i
O=C(CN1C(=O)S/C(=C\c2ccccc2)C1=O)NNC(=O)c1ccccc1O	i	i	i	i
C=CCn1c(O)c2ccc(C(=O)N=NC(=O)COc3ccc(OC)cc3)cc2c1O	i	i	i	i
CC(C)(C)C1C/C(=C/c2ccccn2)C(=O)/C(=C/c2ccccn2)C1 (stereo not given)	i	nt	nt	96
Cc1ccccc1-c1cccc([C@@H]2C[C@H]3[C@H](CON3C)CN2S(=O)(=O)c2ccccc2C)c1	nt	i	i	i
CCC(NC(=O)c1ccc2c(ccn2Cc2cccc(-c3ccc(C(=O)O)cc3)c2)c1)c1ccccc1 (stereo not given)	nt	i	nt	nt
Cc1cc(NCCCCCCCNc2cc(C)nc3cc([N+](=O)[O-])ccc23)c2ccc([N+](=O)[O-])cc2n1	nt	i	13	i
CCCOc1ccc(-c2cc(C(C)=O)c3n(c2=O)CCC3)cc1	nt	i	nt	nt
O=C(O)CCC1c2cc3c4cc2OC2Oc5cc6c(cc51)C(CCC(=O)O)c1cc5c7cc1OC(O6)c1cc6cc(c1)Oc1cc(cc(C(=O)O)c1)Oc1cc8cc(c1)C(Oc1cc(c(cc1C5CCC(=O)O)C3CCC(=O)O)OC(O4)c1cc(cc(c1)Oc1cc(cc(C(=O)O)c1)O8)Oc1cc(cc(C(=O)O)c1)Oc1cc(cc2c1)Oc1cc(cc(C(=O)O)c1)O6)O7 (stereo not given)	20.8	nt	nt	nt
Cc1c[nH]c2cccc(-c3ccc(Cl)cc3Cl)c12	nt	i	nt	nt
COc1cccc(Cn2cc(COC(=O)NCCc3ccccc3)nn2)c1	nt	i	nt	nt
Cc1cc(NC(=O)COc2ccc3ccccc3c2Br)no1	nt	i	10.0	i
COC(=O)[C@]12C[C@H](CC(=O)NCc3cccc(C(F)(F)F)c3)C(=O)N(Cc3ccc(Cl)cc3Cl)C1=C[C@H](C1CCCC1)O[C@@H]2C	nt	i	nt	nt
C=CCCCCCCCCC(=O)N1CCN(c2cc3c(cc2F)c(=O)c(C(=O)O)cn3CC)CC1	i	i	i	i
SMILES	NR2E3 ag-1	NR1D1 modulator	PG9 Ab binder	NR2E3 ag-2
COC(=O)C1CN(C2CCCC2)CCS(=O)(=O)N1Cc1ccccc1 (stereo not given)	nt	i	nt	nt
CC(=O)N1CCN(C2=NC(=O)N(c3ccc(Br)cc3)C(=O)C2)CC1	nt	i	nt	nt
Cc1cc(C)c(C(=O)/C=C/c2ccc(C(C)C)cc2)c(=O)[nH]1	i	i	i	82.0
CC(=O)O[C@]1(C(C)=O)CCC2C3C=C(Cl)C4=CC(=O)[C@@H]5C[C@@H]5[C@]4(C)C3CC[C@@]21C (stereo not given in full)	nt	i	nt	nt
CC[C@H](C)C1OC(=O)[C@@H](C)[C@@H](CC)NC(=O)[C@H](C)N(C)C(=O)C(C)(C)C(=O)C(C)NC(=O)[C@H](Cc2ccc(OC)cc2)N(C)C(=O)[C@H](C(C)C)N(C)C(=O)CNC(=O)[C@H](CC(C)C)N(C)C(=O)CNC1=O (stereo not given in full)	nt	nt	nt	81.1
Cc1cc(C)c2nc(-c3ccccn3)cc(C(=O)NCc3ccc(S(N)(=O)=O)cc3)c2c1	i	i	i	i
Cc1ccc(CNC(=O)Cc2ccc(Br)cc2)cc1	i	i	i	i
